Compound activity from PubChem BioAssay.
Rows were chosen to be rich in hits. Some 2% of all compounds tested hit in one or more screens of this group.
PABP polyA inh – PABP poly(A) RNA binding inhibitors, primary screen, biochemical, fluorescence polarization, uHTS; Polyadenylate-binding protein 1 (Homo sapiens), P11940; inhibition, % at 35 µM; 290,000 compounds, 1% hits;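 also: calls also rest on retests at 20 µM and on dose response follow-up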
Target sequence (P11940 whole entry, looked up): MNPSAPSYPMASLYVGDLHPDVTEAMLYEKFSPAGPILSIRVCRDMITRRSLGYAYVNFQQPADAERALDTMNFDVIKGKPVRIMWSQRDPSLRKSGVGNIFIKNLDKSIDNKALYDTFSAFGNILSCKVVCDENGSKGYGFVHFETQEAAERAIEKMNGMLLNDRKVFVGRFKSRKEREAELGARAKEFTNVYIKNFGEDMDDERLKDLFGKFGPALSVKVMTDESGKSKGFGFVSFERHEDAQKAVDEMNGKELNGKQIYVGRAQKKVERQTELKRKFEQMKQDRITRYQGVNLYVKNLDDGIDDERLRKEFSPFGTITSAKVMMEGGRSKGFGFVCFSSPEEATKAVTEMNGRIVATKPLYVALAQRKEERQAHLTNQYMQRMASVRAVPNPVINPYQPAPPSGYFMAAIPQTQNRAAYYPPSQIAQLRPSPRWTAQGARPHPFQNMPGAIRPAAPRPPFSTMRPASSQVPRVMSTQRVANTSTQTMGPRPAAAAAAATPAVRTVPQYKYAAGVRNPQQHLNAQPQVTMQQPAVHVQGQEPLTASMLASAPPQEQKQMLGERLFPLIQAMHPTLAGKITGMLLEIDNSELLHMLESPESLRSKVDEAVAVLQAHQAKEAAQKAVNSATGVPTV
eIF4H inh – human eIF4H binding inhibitors, primary screen, translation initiation inhibitor project, biochemical, uHTS, fluorescence polarization; Eukaryotic translation initiation factor 4H (Homo sapiens), Q15056; eIF4H fluorescence polarization binding assay; inhibition, % at 35 µM; 290,000 compounds, 0.94% hits; AID 2012, 2009;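 also: calls also rest on retests at 20 µM and on dose response follow-up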
HCV core dimer – inhibitors of HCV core protein dimerization, primary screen, biochemical, TR-FRET, high-throughput. TR-FRET GST/Flag-core106 dimerization, 1536-well. inhibition, % at 5 µM. 300,000 compounds, 0.33% hits. AID 1899, 2009;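 active = inhibition above the mean of all tested compounds plus 3 SD, set per screening campaign, cut at about 45% in these data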
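Assay system: Tagged HCV core106 pair (GST and Flag) | Buffer or medium: KF-containing HEPES buffer, pH 7.45, DTT, CHAPS, BSA | Also added: Eu donor and XL665 acceptor anti-tag antibodies | Dosing: One concentration, 5 µM, in 0.5% DMSO | Timing: 4 h at 22.5 °C | Technique: TR-FRET 671 and 617 nm emission | Repeats: Singlicate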
NS3 helicase inh – inhibitors of HCV NS3 helicase, primary screen, biochemical, Cy5 molecular beacon fluorescence; inhibition, % at 10.9 µM; Hepatitis C virus NS3 helicase; NS3 helicase DNA unwinding; 290,000 compounds, 0.56% hits; AID 1800, 2009;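 active = inhibition above the mean of all tested compounds plus 3 SD, set per campaign, cut at about 35% in these data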
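System: NS3 helicase fragment of HCV / Schedule: 1 h at 25 °C / Control set: DMSO alone as 0% and 110 µM thioflavine S as 100% / Reagent: Cy5/quencher beacon DNA duplex and ATP to start / Technique: Cy5 fluorescence / Replication: singlicate / Evaluation: % inhibition of end-to-start signal ratio versus controls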
DNA FID counter – compounds displacing fluorescent DNA intercalator, primary screen, artefact control for HCV NS3 helicase inhibitor project, biochemical, FID fluorescence | AID 1845, 2009 | 290,000 compounds, 0.17% hits | DNA fluorescent intercalator displacement | inhibition, % at 7.9 µM; in the data active = inhibition above about 37%;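 also: higher means more ethidium bromide displaced from hairpin DNA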
MLLE-PAM2 inh – inhibitors of PABP1 MLLE–PAM2 peptide binding, primary screen, biochemical, fluorescence polarization, FITC-PAM2, GST-MLLE; 360,000 compounds, 0.36% hits; inhibition, % at 20 µM; in the data active = inhibition above about 35%, passing the limit was not always enough
Hits are given with their value; 0 = inactive; ? = inconclusive; - = no result shown; + = active, no number. Unless noted, no rule for the calls is given here.

SMILES | PABP polyA inh | eIF4H inh | HCV core dimer | NS3 helicase inh | DNA FID counter | MLLE-PAM2 inh
O=C1CC(/C=C/c2ccco2)=Nc2ccccc2N1 | 113 | 95 | 58 | 0 | 0 | 0
Cc1[nH]c(=S)c(C#N)c(-c2ccco2)c1C(=O)N(C)C | 18.5 | 0 | 0 | 0 | 0 | 0
COc1cc(C2C(C#N)=C(N)N(c3cccnc3)C3=C2C(=O)CCC3)ccc1O (centres undefined) | 70 | 51 | 0 | 0 | 0 | 0
OCCCNc1c2ccccc2nc2ccccc12 | 0 | 0 | 0 | 0 | 45 | 0
CCCc1cnc(NCCNCC(O)COc2ccc(Cl)c(Cl)c2)nc1 (centres undefined) | 0 | 0 | 0 | 0 | 40 | 0
CCOC(=O)c1ccc(N2N=C(C)/C(=C/C=C/c3ccco3)C2=O)cc1 | 3.0 | ? | 0 | 0 | 0 | 0
CC(C)(C)OC(=O)NCCCC[C@H](NC(=O)c1nc[nH]c1C(=O)NCc1ccccc1)C(=O)OC(C)(C)C | 0 | 0 | 0 | 0 | 0 | 0
O=[N+]([O-])c1cc2ccccc2c(O)c1O | - | - | - | - | - | 41
OCC1OC(n2cnc3c(N4CCCCC4)ncnc32)C(O)C1O (centres undefined) | - | - | - | - | - | 0
COc1ccccc1-c1cc2c(c3c1ccn3C)C1CCC2C1 (centres undefined) | - | - | - | - | - | 0
CC(C)CC[n+]1ccccc1/C=C/c1ccc(N(C)C)cc1 | 64 | ? | 0 | 0 | 0 | 0
Cc1ccc(N(CCC#N)C(=O)COC(=O)C2CCN(S(=O)(=O)c3ccc4c(c3)OCCO4)CC2)cc1 | - | - | 0 | - | - | 0
Nc1c(-c2ccccc2)sc2ccc3ccccc3[n+]12 | 0 | 0 | 0 | 0 | 0 | 39
CCc1n(CC(O)COCC2CC=CCC2)c2ccccc2[n+]1C (centres undefined) | 0 | 0 | 0 | 0 | 0 | 0
COc1ccccc1-c1cnc(C(O)c2ccc(Cl)cc2C)[nH]1 (centres undefined) | - | - | - | - | - | 0
Cc1ccc2c(CN3CCCc4ccccc43)cc(=O)oc2c1C | 76 | 34 | 0 | 0 | 0 | 0
COc1ccccc1[C@@]1(C)ON(c2ccccc2C(F)(F)F)C1=O | - | - | - | - | - | 0
C[C@@]12C(=O)NCC(=O)N1[C@@H]1c3cc(Br)ccc3OC[C@@H]1[C@@H]2c1ccccc1 | - | - | - | - | - | 0
O=C(O)Cn1c(O)c(C2=c3ccccc3=NC2=O)sc1=O | 0 | 0 | 0 | 0 | 0 | 0
COc1ccc(Cl)cc1NC(=O)CN(C(=O)c1ccco1)C1CCCCC1 | 0 | 0 | 0 | 0 | 0 | 36
CCOc1ccccc1C(=O)Nc1ccc(-n2nncc2C(C)(C)C)cc1 | 0 | 0 | 0 | 0 | 0 | 0
C[C@@H]1CN(S(=O)C(C)(C)C)[C@@H](CCO)/C1=C\c1ccccc1 (some centres undefined) | - | - | - | - | - | 0
COC(=O)c1sc(=S)sc1C(=O)OC | 0 | 0 | 0 | 0 | 0 | 52
O=C(Cc1ccc(F)cc1)N1CCN=C1SCc1ccc([N+](=O)[O-])cc1 | 0 | 0 | 0 | 0 | 0 | 38
CC(=O)c1c(C)[nH]c(-c2ccccc2)nc1=S | 0 | 0 | 0 | 0 | 0 | 0
CCOc1cc(N2CCOCC2)c(OCC)cc1NS(=O)(=O)c1cc(NC(C)=O)ccc1OC | 0 | 58.6 | 0 | 0 | 0 | 0
CC(=O)Nc1cccc(OCC(=O)Nc2ccccc2)c1 | 0 | + | 0 | 0 | 0 | 0
CCC1S/C(=N/N=C/c2ccco2)N(Cc2ccccc2C)C1=O (centres undefined) | 0 | 0 | 0 | 0 | 0 | 0
Cc1ccc2nc3c(c(N)c2c1)CCN3C | 0 | 0 | 0 | 0 | 42 | 0
